Experimental data published in ChEMBL document CHEMBL1145822, “4-Aryl-3-(hydroxyalkyl)quinolin-2-ones: novel maxi-K channel opening relaxants of corporal smooth muscle targeted for erectile dysfunction” (J Med Chem, 2003).

Assays:
Assay type in all cases: functional
Xenopus laevis = species: Xenopus laevis; experiment: Effect of compound (20 uM) on maxi-K-mediated outward current in Xenopus laevis oocytes expressing the cloned hSlo maxi-K channels was determined
How it was run: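 Two-electrode voltage clamp of Xenopus laevis oocytes expressing cloned hSlo maxi-K channels; single 20 μM drug concentration applied, measuring iberiotoxin-sensitive outward K⁺ current in at least five oocytes per compound; result given as mean percent change in hSlo current versus drug-free control (100%).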

Oryctolagus cuniculus [1] = species: Oryctolagus cuniculus; experiment: Percentage inhibition of isometric force in response to 10 uM compound in isolated rabbit corpus cavernosum precontracted with 3 uM phenylephrine
How it was run: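 New Zealand white rabbit (3.4–3.7 kg) corpus cavernosum strips (3–5 mm) in oxygenated modified Krebs Henseleit bicarbonate buffer, 37 °C, equilibrated ≥1 h at 1.0 g resting tension; contracted with phenylephrine 3 μM to steady force before compound; isometric force read; percent inhibition of phenylephrine-induced force relative to vehicle control.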

Oryctolagus cuniculus [2] = species: Oryctolagus cuniculus; experiment: Tested for concentration dependent relaxation over a period of 90 min in isolated rabbit corpus cavernosum.; settings: 1.5 h

| IC50 (Oryctolagus cuniculus [2]) [µM] | SMILES | Increase (Xenopus laevis) [%] | Inhibition (Oryctolagus cuniculus [1]) [%] |
| --- | --- | --- | --- |
| – | OC/C=C/c1c(O)nc2ccc(C(F)(F)F)cc2c1-c1cc(Cl)ccc1O | 257 | 46 |
| – | COc1ccc(Cl)cc1-c1c(CCCO)c(O)nc2ccc(C(F)(F)F)cc12 | 258 | 35.7 |
| – | OCCCc1c(O)nc2ccc(C(F)(F)F)cc2c1-c1cc(Cl)ccc1O | 292 | 43 |
| – | COc1ccc(Cl)cc1-c1c(CCO)c(O)nc2ccc(C(F)(F)F)cc12 | 211 | 26.8 |
| 5 | O=c1[nH]c2ccc(C(F)(F)F)cc2c(-c2cc(Cl)ccc2O)c1CCO [BMS-223131] | 378 | 83.7 |
| – | OCc1c(O)nc2ccc(C(F)(F)F)cc2c1-c1cc(Cl)ccc1O | 198 | 36 |
| – | COc1ccc(Cl)cc1-c1c(/C=C/CO)c(O)nc2ccc(C(F)(F)F)cc12 | 223 | 31.8 |
| – | O=c1[nH]c2cc(C(F)(F)F)ccc2n1-c1cc(Cl)ccc1O | 132 | 31 |
| – | COc1ccc(Cl)cc1-c1c(CO)c(O)nc2ccc(C(F)(F)F)cc12 | 114 | – |
